Data: ChEMBL document CHEMBL5058577, “EUbOPEN Chemogenomics Library 2 (Multiplex)” (2022)

System: HEK-293T
Test: Multiplex assay against HEK293T
Format: toxicity, cell-based
Details: human
Outline: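 Four dyes were applied at seeding to live cells: Hoechst33342, BioTracker Green Microtubule Cytoskeleton Dye, MitoTracker Red and Annexin V Alexa Fluor 680. Imaging after compound addition used a CQ1 microscope at 37°C and 5% CO2. CellPathfinder machine-learning gating then sorted cells into Hoechst high-intensity objects or normal cells, normal cells into healthy, pyknosed or fragmented nuclei, and pyknosed cells into mitotic or apoptotic, with tubulin, mitochondrial-mass and membrane-permeability phenotypes given as per cents of healthy-nucleus cells.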

[1] = 12 h, 1 µM, compound concentration 1 uM, replicate 1
[2] = 12 h, 1 µM, compound concentration 1 uM, replicate 2
[3] = 12 h, 10 µM, compound concentration 10 uM, replicate 1
[4] = 12 h, 10 µM, compound concentration 10 uM, replicate 2
[5] = 24 h, 1 µM, compound concentration 1 uM, replicate 1
[6] = 24 h, 1 µM, compound concentration 1 uM, replicate 2
[7] = 24 h, 10 µM, compound concentration 10 uM, replicate 1
[8] = 24 h, 10 µM, compound concentration 10 uM, replicate 2
[9] = 48 h, 1 µM, compound concentration 1 uM, replicate 1
[10] = 48 h, 1 µM, compound concentration 1 uM, replicate 2
[11] = 48 h, 10 µM, compound concentration 10 uM, replicate 1
[12] = 48 h, 10 µM, compound concentration 10 uM, replicate 2

O=C(O)CCC/C=C\CC1C(O)CC(O)C1/C=C/C(O)COc1cccc(Cl)c1 (stereo not drawn) [CLOPROSTENOL]
Population Apoptotic (%) [1]: 31% | Population Fragmented Nuclei (%) [1]: 7% | Population Healthy Nuclei (%) [1]: 81% | Population Hoechst High Intensity Objects (%) [1]: 9% | Population Membrane Permeable-Phenotype (%) [1]: 0% | Population Mitochondria Different-Phenotype (%) [1]: 44% | Population Mitotic Cells (%) [1]: 68% | Population Normal (%) [1]: 90% | Population Pyknosed Nuclei (%) [1]: 10% | Population Tubulin-Different-Phenotype (%) [1]: 35% | Total Cell Count [1]: 458 | Population Apoptotic (%) [2]: 40% | Population Fragmented Nuclei (%) [2]: 6% | Population Healthy Nuclei (%) [2]: 80% | Population Hoechst High Intensity Objects (%) [2]: 7% | Population Mitochondria Different-Phenotype (%) [2]: 56% | Population Mitotic Cells (%) [2]: 59% | Population Normal (%) [2]: 92% | Population Pyknosed Nuclei (%) [2]: 13% | Population Tubulin-Different-Phenotype (%) [2]: 23% | Total Cell Count [2]: 341 | Population Apoptotic (%) [3]: 45% | Population Fragmented Nuclei (%) [3]: 7% | Population Healthy Nuclei (%) [3]: 77% | Population Hoechst High Intensity Objects (%) [3]: 6% | Population Membrane Permeable-Phenotype (%) [3]: 0% | Population Mitochondria Different-Phenotype (%) [3]: 63% | Population Mitotic Cells (%) [3]: 54% | Population Normal (%) [3]: 93% | Population Pyknosed Nuclei (%) [3]: 14% | Population Tubulin-Different-Phenotype (%) [3]: 41% | Total Cell Count [3]: 395 | Population Apoptotic (%) [4]: 51% | Population Fragmented Nuclei (%) [4]: 8% | Population Hoechst High Intensity Objects (%) [4]: 13% | Population Mitochondria Different-Phenotype (%) [4]: 68% | Population Mitotic Cells (%) [4]: 48% | Population Normal (%) [4]: 86% | Population Tubulin-Different-Phenotype (%) [4]: 37% | Total Cell Count [4]: 357 | Population Apoptotic (%) [5]: 22% | Population Fragmented Nuclei (%) [5]: 11% | Population Healthy Nuclei (%) [5]: 76% | Population Hoechst High Intensity Objects (%) [5]: 7% | Population Membrane Permeable-Phenotype (%) [5]: 1% | Population Mitochondria Different-Phenotype (%) [5]: 25% | Population Mitotic Cells (%) [5]: 77% | Population Normal (%) [5]: 92% | Population Pyknosed Nuclei (%) [5]: 11% | Population Tubulin-Different-Phenotype (%) [5]: 28% | Total Cell Count [5]: 612 | Population Apoptotic (%) [6]: 34% | Population Fragmented Nuclei (%) [6]: 7% | Population Healthy Nuclei (%) [6]: 83% | Population Hoechst High Intensity Objects (%) [6]: 5% | Population Membrane Permeable-Phenotype (%) [6]: 0% | Population Mitochondria Different-Phenotype (%) [6]: 37% | Population Mitotic Cells (%) [6]: 65% | Population Normal (%) [6]: 94% | Population Pyknosed Nuclei (%) [6]: 9% | Population Tubulin-Different-Phenotype (%) [6]: 16% | Total Cell Count [6]: 477 | Population Apoptotic (%) [7]: 46% | Population Fragmented Nuclei (%) [7]: 10% | Population Healthy Nuclei (%) [7]: 78% | Population Hoechst High Intensity Objects (%) [7]: 7% | Population Membrane Permeable-Phenotype (%) [7]: 0% | Population Mitochondria Different-Phenotype (%) [7]: 46% | Population Mitotic Cells (%) [7]: 54% | Population Normal (%) [7]: 92% | Population Pyknosed Nuclei (%) [7]: 10% | Population Tubulin-Different-Phenotype (%) [7]: 35% | Total Cell Count [7]: 490 | Population Fragmented Nuclei (%) [8]: 12% | Population Hoechst High Intensity Objects (%) [8]: 11% | Population Mitochondria Different-Phenotype (%) [8]: 55% | Population Mitotic Cells (%) [8]: 53% | Population Normal (%) [8]: 88% | Population Pyknosed Nuclei (%) [8]: 9% | Population Tubulin-Different-Phenotype (%) [8]: 31% | Total Cell Count [8]: 483 | Population Apoptotic (%) [9]: 20% | Population Fragmented Nuclei (%) [9]: 15% | Population Healthy Nuclei (%) [9]: 77% | Population Hoechst High Intensity Objects (%) [9]: 4% | Population Membrane Permeable-Phenotype (%) [9]: 1% | Population Mitochondria Different-Phenotype (%) [9]: 15% | Population Mitotic Cells (%) [9]: 79% | Population Normal (%) [9]: 95% | Population Pyknosed Nuclei (%) [9]: 6% | Population Tubulin-Different-Phenotype (%) [9]: 15% | Total Cell Count [9]: 956 | Population Apoptotic (%) [10]: 28% | Population Fragmented Nuclei (%) [10]: 13% | Population Healthy Nuclei (%) [10]: 81% | Population Hoechst High Intensity Objects (%) [10]: 5% | Population Mitochondria Different-Phenotype (%) [10]: 20% | Population Mitotic Cells (%) [10]: 71% | Population Normal (%) [10]: 94% | Population Pyknosed Nuclei (%) [10]: 5% | Population Tubulin-Different-Phenotype (%) [10]: 11% | Total Cell Count [10]: 703 | Population Apoptotic (%) [11]: 33% | Population Fragmented Nuclei (%) [11]: 16% | Population Healthy Nuclei (%) [11]: 76% | Population Hoechst High Intensity Objects (%) [11]: 7% | Population Membrane Permeable-Phenotype (%) [11]: 0% | Population Mitochondria Different-Phenotype (%) [11]: 32% | Population Mitotic Cells (%) [11]: 66% | Population Normal (%) [11]: 92% | Population Pyknosed Nuclei (%) [11]: 6% | Population Tubulin-Different-Phenotype (%) [11]: 18% | Total Cell Count [11]: 659 | Population Apoptotic (%) [12]: 25% | Population Fragmented Nuclei (%) [12]: 18% | Population Healthy Nuclei (%) [12]: 75% | Population Hoechst High Intensity Objects (%) [12]: 6% | Population Membrane Permeable-Phenotype (%) [12]: 1% | Population Mitochondria Different-Phenotype (%) [12]: 25% | Population Mitotic Cells (%) [12]: 74% | Population Normal (%) [12]: 93% | Population Pyknosed Nuclei (%) [12]: 5% | Total Cell Count [12]: 731
